Series [1] relates to Plasmodium falciparum. As to the kind of experiment: Antimalarial activity against chloroquine-resistant erythrocytic stage of Plasmodium falciparum K1 infected in human red blood cells assessed as growth inhibition after 48 hrs by [3H]-hypoxanthine incorporation assay. Type of series: functional, organism-based. The essentials:
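Erythrocytic P. falciparum in RPMI 1640 without hypoxanthine, with HEPES, NaHCO3, neomycin, Albumax, and human A+ red cells at 2.5% haematocrit and 0.3% parasitaemia. Compounds from a 10 mg/mL DMSO stock, eleven 3-fold dilutions from 100 to 0.002 µg/mL. Incubated 48 h at 37 °C (4% CO2, 3% O2), then 3H-hypoxanthine added for 24 h more. Cells harvested and counted by scintillation. IC50 by linear regression of the sigmoidal curves, mean of two independent assays.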

A short description of series [2]: Inhibition of beta-haematin formation after 5 to 6 hrs by UV-vis spectamax plate reader analysis. The format is functional. The essentials: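 Detergent-mediated assay: compounds from DMSO stocks (20, 2, 0.4 mM) in duplicate, 0–1000 µM final. Added water and NP-40, then haematin at 100 µM final in 0.5 M acetate buffer pH 4.8. Incubated at 37 °C for 5–6 h. Pyridine added to 5% v/v final in HEPES pH 7.4 with acetone. Haem–pyridine absorbance read (405 nm). IC50 from sigmoidal fits.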

In series [3] the test system is Plasmodium falciparum. The series is described as follows: Antimalarial activity against chloroquine-sensitive erythrocytic stage of Plasmodium falciparum NF54 infected in human red blood cells assessed as growth inhibition after 72 hrs by [3H]-hypoxanthine incorporation assay.
For series [4], the system named is Plasmodium berghei. The series is described as follows: Antimalarial activity against Plasmodium berghei infected in Swiss mouse assessed as reduction in parasitaemia at 20 mg/kg, ip administered for 4 days measured on day 4 post last dose by FACS analysis relative to control. Type of series: functional. More on the design: scale not given: the % may be the effect or the level left. The note with it: route intraperitoneal. The essentials: (§1)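 Intraperitoneal dosing at 20 mg/kg daily for four consecutive days. Parasitaemia read on day 4 and day 7. Activity is the difference between mean percent parasitaemia of the control group (n = 5 mice) and the treated group, expressed as a percent of control.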
For orientation: In flow cytometry, cells or beads pass a laser one at a time.

For series [5], the system named is Plasmodium falciparum. As to the kind of experiment: Resistance index, ratio of IC50 for chloroquine-resistant erythrocytic stage of Plasmodium falciparum K1 to IC50 for chloroquine-sensitive erythrocytic stage of Plasmodium falciparum NF54. The format is functional.
The next series relates to L6. As to the kind of experiment: Cytotoxicity against rat L6 cells assessed as growth inhibition after 70 hrs by Alamar blue staining-based inverted microscopic analysis. The format is cell-based. The conditions noted are these: L6, 70 h. The essentials: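 L6 rat skeletal myoblasts, 4000 cells/well in RPMI 1640 with 1% L-glutamine (200 mM) and 10% FBS. Eleven 3-fold dilutions spanning 100 to 0.002 µg/mL. After 70 h, Alamar Blue added for 2 h more. Fluorescence read at ex 536/em 588 nm. IC50 from sigmoidal dose–inhibition curves by linear regression.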
For orientation: Alamar Blue is a resazurin reagent that responds to reducing activity.

Series [6] concerns Plasmodium berghei. The series is described as follows: Antimalarial activity against Plasmodium berghei infected in Swiss mouse assessed as reduction in parasitaemia at 20 mg/kg, ip administered for 4 days measured on day 7 by FACS analysis relative to control. The format is functional. Further details: scale not given: the % may be the effect or the level left. The note with it: route intraperitoneal. Put shortly:
as §1

Series [7] is described as follows: Selectivity index, ratio of IC50 for rat L6 cells to IC50 for chloroquine-resistant erythrocytic stage of Plasmodium falciparum K1. The note with it: read-out: Ratio IC50. Type of series: toxicity, cell-based. The essentials:
(§2)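 IC50 in rat L6 skeletal myoblasts divided by the antiplasmodial IC50 for the named strain. L6 cells were seeded at 4000 per well in RPMI 1640 with L-glutamine and 10% FBS and exposed to eleven 3-fold dilutions from 100 to 0.002 µg/mL for 70 h. Alamar Blue was then added for 2 h and fluorescence read at ex 536 / em 588 nm. IC50 by linear regression of the sigmoidal curves.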

Series [8] is described as follows: Selectivity index, ratio of IC50 for rat L6 cells to IC50 for chloroquine-sensitive erythrocytic stage of Plasmodium falciparum NF54. Type of series: toxicity, cell-based. The note with it: read-out: Ratio IC50. The essentials: as §2
Another series relates to MRC5. The series is described as follows: Cytotoxicity against human MRC5 cells assessed as growth inhibition. The format is cell-based.
The nature of series [9]: Solubility of the compound in water. The format is physicochemical. The note with it: buffer.

By IC50 is commonly meant the point on the concentration scale where inhibition reaches its midpoint. As to `COC(=O)c1ccc2c(c1)c(NCCCN)c1c3ccccc3nc-1n2C`, the IC50 was 22.1 nM in the series on Plasmodium falciparum [1], 104000 nM in [2], 8.28 nM in the series with Plasmodium falciparum [3] and 337 nM in the series on L6. For the same molecule, the results for the Activity in the series on Plasmodium berghei [4] and with Plasmodium berghei [6] were 33.4% and 72.5%, respectively. Further, in the series with Plasmodium falciparum [5], the “Ratio IC50” value amounted to 2.67. Besides, the selectivity ratio turned out to be 15.2 in series [7] and 40.7 in series [8].

As for `Cn1c2nc3ccccc3c-2cc2cc(Br)ccc21`, in the series on MRC5, the IC50 is more than 32000 nM.

Turning to `Cn1c2nc3ccc(C(=O)O)cc3c-2c(NCCCN)c2ccccc21`, the IC50 with Plasmodium falciparum [3] was 1690 nM; with L6, 113000 nM. For the same molecule, the solubility entry in [9] was “soluble”. Besides, in [8], the selectivity ratio was 66.8.

On to `COC(=O)c1ccc2nc3n(C)c4ccccc4c(NCCCN)c-3c2c1`, for which the IC50 was found to be 30.3 nM in the series with Plasmodium falciparum [1], 48900 nM in [2], 24.8 nM with Plasmodium falciparum [3] and 218 nM in the series on L6. For the same molecule, the Activity in the series on Plasmodium berghei [4] came out at 33.4%; in the series on Plasmodium berghei [6] it was 72.5%. Further, the “Ratio IC50” value with Plasmodium falciparum [5] is recorded as 1.22. The selectivity ratio in [7] came to 7.19; in series [8] it was 8.79.
